Results on four compounds are retold here after ChEMBL document CHEMBL4304816, “A Novel Biphenyl-based Chemotype of Retinoid X Receptor Ligands Enables Subtype and Heterodimer Preferences” (ACS Med Chem Lett, 2019).

Common to all, as to format: cell-based
The species named for assay [1] is Homo sapiens. Description: Agonist activity at full-length human PPARgamma/RXR expressed in HEK293T cells at 5 uM after 14 to 16 hrs by dual-glo luciferase reporter gene assay relative to untreated control. In short, it runs like this:
(§1)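 RXR:LXR or RXR:PPARγ heterodimer reporter assay with test compound alone. Activation expressed relative to 0.1% DMSO vehicle. Three independent experiments, each in duplicate; mean reported.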

Assay [2] addresses T1, Retinoic acid receptor RXR-beta (Homo sapiens, UniProt P28702).
T1 sequence (P28702 whole entry): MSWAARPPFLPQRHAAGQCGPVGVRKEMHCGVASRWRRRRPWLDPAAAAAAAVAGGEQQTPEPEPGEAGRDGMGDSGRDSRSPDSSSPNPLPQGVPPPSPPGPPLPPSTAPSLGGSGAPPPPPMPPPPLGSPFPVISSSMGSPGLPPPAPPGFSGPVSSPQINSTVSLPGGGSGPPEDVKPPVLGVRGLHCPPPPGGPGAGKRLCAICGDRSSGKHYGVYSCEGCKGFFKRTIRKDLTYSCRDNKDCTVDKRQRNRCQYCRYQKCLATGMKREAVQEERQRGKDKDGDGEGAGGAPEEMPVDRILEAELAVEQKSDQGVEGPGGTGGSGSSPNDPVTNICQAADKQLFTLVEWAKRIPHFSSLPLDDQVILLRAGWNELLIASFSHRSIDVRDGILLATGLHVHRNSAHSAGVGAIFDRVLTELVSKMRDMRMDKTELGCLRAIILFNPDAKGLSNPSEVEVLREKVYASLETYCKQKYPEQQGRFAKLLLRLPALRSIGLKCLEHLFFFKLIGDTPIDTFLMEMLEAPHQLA
Description: Agonist activity at Gal4-LBD fused RXRbeta (unknown origin) expressed in HEK293T cells after 14 to 16 hrs by dual-Glo luciferase assay. In short, it runs like this:
(§2)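 Gal4-hybrid RXRα/β/γ reporter gene assays in HEK293T cells. Fold activation is the maximal fold activation versus 0.1% DMSO.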

The target of assay [3] is T2, Retinoic acid receptor RXR-beta (Homo sapiens) (UniProt P28702).
T2 sequence (whole entry): T1 sequence (P28702 whole entry)
Description: Agonist activity at Gal4-LBD fused RXRbeta (unknown origin) expressed in HEK293T cells at 0.1 to 3 uM after 14 to 16 hrs in presence of RXR antagonist HX531 by dual-Glo luciferase reporter gene assay. On the technique in general: A reporter such as luciferase makes a cellular process visible.

The species named for assay [4] is Homo sapiens. Description: Agonist activity at full-length human PPARgamma/RXR expressed in HEK293T cells at 5 uM after 14 to 16 hrs in presence of 1 uM rosiglitazone by dual-glo luciferase reporter gene assay relative to rosiglitazone. The procedure, abridged: (§3)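 Synergy format: the test compound was co-applied with the partner-receptor reference agonist at 1 μM, either T0901317 (RXR:LXR) or rosiglitazone (RXR:PPARγ). Relative synergistic activation was derived from three independent experiments, each in duplicate; mean reported.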

Assay [5] in a line: Agonist activity at full-length human RXR/LXR expressed in HEK293T cells at 5 uM after 14 to 16 hrs in presence of 1 uM T0901317 by dual-glo luciferase reporter gene assay relative to T0901317. The following applies: HEK-293T, read-out: Activity. The procedure, abridged: as §3
Assay [6] in a line: Agonist activity at full-length human RXR/LXR expressed in HEK293T cells at 5 uM after 14 to 16 hrs by dual-glo luciferase reporter gene assay relative to untreated control. The following applies: HEK-293T, read-out: Activity. In short, it runs like this:
as §1

Assay [7] addresses T3, Retinoic acid receptor RXR-gamma (Homo sapiens) (UniProt P48443).
T3 sequence (whole entry): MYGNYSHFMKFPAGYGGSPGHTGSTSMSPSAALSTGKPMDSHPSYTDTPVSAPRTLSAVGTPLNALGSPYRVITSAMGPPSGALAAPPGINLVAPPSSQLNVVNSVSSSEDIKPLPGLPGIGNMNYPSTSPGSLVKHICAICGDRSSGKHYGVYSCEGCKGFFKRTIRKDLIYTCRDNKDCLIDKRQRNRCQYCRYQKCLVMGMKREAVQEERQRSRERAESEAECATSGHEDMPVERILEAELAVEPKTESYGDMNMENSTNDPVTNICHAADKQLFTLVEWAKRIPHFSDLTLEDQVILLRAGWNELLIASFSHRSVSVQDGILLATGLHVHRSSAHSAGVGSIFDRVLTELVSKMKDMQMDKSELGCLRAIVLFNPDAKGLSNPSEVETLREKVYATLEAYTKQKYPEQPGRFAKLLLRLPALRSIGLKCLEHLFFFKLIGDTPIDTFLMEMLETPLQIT
Description: Agonist activity at Gal4-LBD fused RXRgamma (unknown origin) expressed in HEK293T cells at 0.1 to 3 uM after 14 to 16 hrs in presence of RXR antagonist HX531 by dual-Glo luciferase reporter gene assay.

The target of assay [8] is T4, Retinoic acid receptor RXR-gamma (Homo sapiens, UniProt P48443).
T4 sequence (P48443 whole entry): T3 sequence (whole entry)
Description: Agonist activity at Gal4-LBD fused RXRgamma (unknown origin) expressed in HEK293T cells after 14 to 16 hrs by dual-Glo luciferase assay. In short, it runs like this: as §2

For assay [9], the target named is T5, Retinoic acid receptor RXR-alpha (Homo sapiens, UniProt P19793).
T5 sequence (P19793 whole entry): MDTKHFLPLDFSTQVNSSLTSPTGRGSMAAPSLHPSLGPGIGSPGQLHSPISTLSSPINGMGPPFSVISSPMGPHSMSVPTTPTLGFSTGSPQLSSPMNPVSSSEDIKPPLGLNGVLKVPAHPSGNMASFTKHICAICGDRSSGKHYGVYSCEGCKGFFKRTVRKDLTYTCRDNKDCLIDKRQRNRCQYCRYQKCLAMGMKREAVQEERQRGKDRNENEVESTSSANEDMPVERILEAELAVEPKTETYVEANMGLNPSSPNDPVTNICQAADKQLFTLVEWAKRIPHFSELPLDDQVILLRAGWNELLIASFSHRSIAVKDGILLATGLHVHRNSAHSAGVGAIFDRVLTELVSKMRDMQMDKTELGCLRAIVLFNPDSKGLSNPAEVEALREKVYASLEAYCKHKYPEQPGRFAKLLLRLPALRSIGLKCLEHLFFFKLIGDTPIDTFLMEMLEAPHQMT
Description: Agonist activity at Gal4-LBD fused RXRalpha (unknown origin) expressed in HEK293T cells after 14 to 16 hrs by dual-Glo luciferase assay. In short, it runs like this: as §2

The target in assay [10] is T6, Retinoic acid receptor RXR-alpha (Homo sapiens) (UniProt P19793).
T6 sequence (whole entry): T5 sequence (P19793 whole entry)
Description: Agonist activity at Gal4-LBD fused RXRalpha (unknown origin) expressed in HEK293T cells at 0.1 to 3 uM after 14 to 16 hrs in presence of RXR antagonist HX531 by dual-Glo luciferase reporter gene assay.

Assay [11] deals with T2, Retinoic acid receptor RXR-beta (Homo sapiens). Description: Agonist activity at Gal4-LBD fused RXRbeta (unknown origin) expressed in HEK293T cells assessed as fold activation after 14 to 16 hrs by dual-Glo luciferase assay relative to untreated control. In short, it runs like this:
as §2

Assay [12] has as its target T6, Retinoic acid receptor RXR-alpha (Homo sapiens). Description: Agonist activity at Gal4-LBD fused RXRalpha (unknown origin) expressed in HEK293T cells assessed as fold activation at 30 uM after 14 to 16 hrs by dual-Glo luciferase assay relative to untreated control. The procedure, abridged:
as §2

Assay [13] has as its target T3, Retinoic acid receptor RXR-gamma (Homo sapiens). Description: Agonist activity at Gal4-LBD fused RXRgamma (unknown origin) expressed in HEK293T cells assessed as fold activation at 30 uM after 14 to 16 hrs by dual-Glo luciferase assay relative to untreated control. In short, it runs like this: as §2
Assay [14] has the same target. Description: Agonist activity at Gal4-LBD fused RXRgamma (unknown origin) expressed in HEK293T cells at 30 uM after 14 to 16 hrs by dual-Glo luciferase assay.
For assay [15], the target named is T2, Retinoic acid receptor RXR-beta (Homo sapiens). Description: Agonist activity at Gal4-LBD fused RXRbeta (unknown origin) expressed in HEK293T cells assessed as fold activation at 30 uM after 14 to 16 hrs by dual-Glo luciferase assay relative to untreated control. The procedure, abridged:
as §2

In assay [16] the target is T6, Retinoic acid receptor RXR-alpha (Homo sapiens). Description: Agonist activity at Gal4-LBD fused RXRalpha (unknown origin) expressed in HEK293T cells assessed as fold activation after 14 to 16 hrs by dual-Glo luciferase assay relative to untreated control. In short, it runs like this:
as §2

Assay [17] shares this target. Description: Agonist activity at Gal4-LBD fused RXRalpha (unknown origin) expressed in HEK293T cells at 10 uM after 14 to 16 hrs by dual-Glo luciferase assay.
The target in assay [18] is T2, Retinoic acid receptor RXR-beta (Homo sapiens). Description: Agonist activity at Gal4-LBD fused RXRbeta (unknown origin) expressed in HEK293T cells at 10 uM after 14 to 16 hrs by dual-Glo luciferase assay.
Assay [19] addresses T3, Retinoic acid receptor RXR-gamma (Homo sapiens). Description: Agonist activity at Gal4-LBD fused RXRgamma (unknown origin) expressed in HEK293T cells at 10 uM after 14 to 16 hrs by dual-Glo luciferase assay.
The nature of assay [20]: Agonist activity at full-length human RXR/LXR expressed in HEK293T cells at 20 uM after 14 to 16 hrs by dual-glo luciferase reporter gene assay relative to untreated control. The following applies: HEK-293T, read-out: Activity. The procedure, abridged: as §1
Assay [21] is filed under the species Homo sapiens. Description: Agonist activity at full-length human PPARgamma/RXR expressed in HEK293T cells at 20 uM after 14 to 16 hrs in presence of 1 uM rosiglitazone by dual-glo luciferase reporter gene assay relative to rosiglitazone. The procedure, abridged: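 RXR:PPARγ heterodimer reporter assay run with reference PPARγ agonist rosiglitazone (1 μM) co-applied. Read-out is mean relative synergistic activation, from three independent experiments each run in duplicate.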

For assay [22], the species on record is Homo sapiens. Description: Agonist activity at full-length human PPARgamma/RXR expressed in HEK293T cells at 20 uM after 14 to 16 hrs by dual-glo luciferase reporter gene assay relative to untreated control. In short, it runs like this:
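RXR:PPARγ heterodimer reporter assay in HEK293T cells with test compound alone. Mean relative activation is taken versus 0.1% DMSO, from three independent experiments each run in duplicate.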

A short description of assay [23]: Agonist activity at full-length human RXR/LXR expressed in HEK293T cells at 20 uM after 14 to 16 hrs in presence of 1 uM T0901317 by dual-glo luciferase reporter gene assay relative to T0901317. The following applies: HEK-293T, read-out: Activity. The procedure, abridged: as §3

The source made the active and inactive calls. The rule behind the calls is not given here.

For the compound `CC(C)(C)c1cc(-c2ccc(CC(=O)O)cc2)cc(C(C)(C)C)c1`, the values for the Activity in the assay filed under Homo sapiens [1] and in the assay filed under Homo sapiens [4] were 173% and 108%, respectively. Besides, the EC50 (commonly the midpoint of the concentration-response curve) was determined as 0.8 µM in assay [2], 3.3 µM in [8] and 0.47 µM in assay [9]. Further, the Activity entry in assay [3], in [7] and in [10] was “inactive” throughout. Moreover, the activity at 5 µM in assay [5] was determined as 82%; in assay [6] it was 89%.
As to `Cc1cc(C)cc(-c2ccc(C(=O)O)cc2)c1`, the EC50 in assay [2] came out at 18.6 µM; in [9], 9.6 µM. Also, the fold change (FC) in [11] was 97; in assay [12], 25; in [13], 2; in [15], 74; in [16], 26. For the same compound, the Activity result in assay [14] is “inactive”.
As to `CC(C)(C)c1cc(-c2ccc(C(=O)O)nc2)cc(C(C)(C)C)c1`, the Activity result in assay [17], in assay [18] and in [19] was “inactive” throughout.
As to `Cc1cc(-c2cc(C(F)(F)F)cc(C(F)(F)F)c2)ccc1C(=O)O`, the EC50 in assay [2] turned out to be 8.9 µM; in assay [9] it was 9.1 µM. The activity at 20 µM in [20] and in assay [23] was 71% each time. Also, in [14], the Activity entry was “inactive”. Moreover, the Activity stood at 46% in the assay filed under Homo sapiens [21] and 84% in the assay filed under Homo sapiens [22].
